# Calls of active or inactive are those of the source. The rule behind the calls is not given here.
# Key:
# [1] = system: HeLa; experiment: Induction of cell cycle arrest in human Hela cells assessed as phosphorylated cdc2 expression at 0.5 uM incubated for 48 hrs by Western blot analysis relative to control; assay type: functional
# Summary of the method: (§1)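 HeLa cells treated at 0.1 or 0.5 μM for 24 or 48 h, washed in ice-cold PBS, lysed on ice 30 min, cleared at 15 000g, 4 °C. 10 μg protein per lane on SDS-PAGE, transferred to PVDF, blocked overnight in 5% BSA at 4 °C. Primary antibodies 2 h at room temperature, peroxidase secondaries 1 h, ECL detection. Membranes reprobed for GAPDH; densitometry reported as protein/GAPDH ratio.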
# [2] = system: HeLa; experiment: Induction of cell cycle arrest in human Hela cells assessed as phosphorylated cdc2 expression at 0.1 uM incubated for 48 hrs by Western blot analysis relative to control; assay type: functional; summary of the method: as §1
# [3] = system: HeLa; experiment: Induction of cell cycle arrest in human Hela cells assessed as accumulation at G2/M phase at 0.125 uM incubated for 24 hrs by PI staining based flow cytometric analysis; assay type: functional
# Summary of the method: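 5 × 10^5 HeLa cells treated 24 h over a range of concentrations, fixed in ice-cold 70% ethanol, treated with lysis buffer containing RNase A and 0.1% Triton X-100, PI-stained. DNA content read by flow cytometry; phase distribution is mean ± SEM of three experiments.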
# [4] = system: HeLa; experiment: Induction of apoptosis in human HeLa cells assessed as XIAP protein expression at 0.5 uM incubated for 24 hrs by Western blot analysis relative to control; assay type: functional; summary of the method: as §1
# [5] = system: HeLa; experiment: Induction of apoptosis in human Hela cells assessed as increase in apoptotic cells at 0.5 uM incubated for 24 to 48 hrs by Annexin V-FITC/propidium iodide staining based flow cytometry; assay type: functional, cell-based; details: time hrs 24-48
# Summary of the method: (§2)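 HeLa cells exposed 24 or 48 h, harvested, double-stained with annexin-V-FITC and PI, then read by flow cytometry. Gates: live (annexin-V–/PI–), early apoptotic (annexin-V+/PI–), late apoptotic (annexin-V+/PI+), necrotic (annexin-V–/PI+). Mean ± SEM of three independent experiments.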
# [6] = system: HeLa; experiment: Induction of cell cycle arrest in human Hela cells assessed as cyclin B expression at 0.5 uM incubated for 24 hrs by Western blot analysis relative to control; assay type: functional; summary of the method: as §1
# [7] = system: HeLa; experiment: Induction of cell cycle arrest in human Hela cells assessed as accumulation at G2/M phase incubated for 24 hrs by PI staining based flow cytometric analysis; assay type: functional
# [8] = system: HeLa; experiment: Induction of cell cycle arrest in human Hela cells assessed as phosphorylated cdc2 expression at 0.5 uM incubated for 24 hrs by Western blot analysis relative to control; assay type: functional; summary of the method: as §1
# [9] = system: HeLa; experiment: Induction of apoptosis in human HeLa cells assessed as MCL1 protein expression at 0.5 uM incubated for 48 hrs by Western blot analysis relative to control; assay type: functional; summary of the method: as §1
# [10] = system: HeLa; experiment: Induction of cell cycle arrest in human Hela cells assessed as phosphorylated cdc2 expression at 0.1 uM incubated for 24 hrs by Western blot analysis relative to control; assay type: functional; summary of the method: as §1
# [11] = system: HeLa; experiment: Induction of apoptosis in human HeLa cells assessed as cleaved PARP protein expression at 0.5 uM incubated for 48 hrs by Western blot analysis relative to control; assay type: functional; summary of the method: as §1
# [12] = system: HeLa; experiment: Induction of apoptosis in human HeLa cells assessed as cleaved PARP protein expression at 0.1 uM incubated for 48 hrs by Western blot analysis relative to control; assay type: functional; summary of the method: as §1
# [13] = system: HeLa; experiment: Induction of cell cycle arrest in human Hela cells assessed as cyclin B expression at 0.1 uM incubated for 24 hrs by Western blot analysis relative to control; assay type: functional; summary of the method: as §1
# [14] = system: HeLa; experiment: Induction of apoptosis in human HeLa cells assessed as MCL1 protein expression at 0.1 uM incubated for 48 hrs by Western blot analysis relative to control; assay type: functional; summary of the method: as §1
# [15] = system: HeLa; experiment: Induction of cell cycle arrest in human Hela cells assessed as cdc25c expression at 0.1 uM incubated for 24 hrs by Western blot analysis relative to control; assay type: functional; summary of the method: as §1
# [16] = system: HeLa; experiment: Induction of cell cycle arrest in human Hela cells assessed as cyclin B expression at 0.5 uM incubated for 48 hrs by Western blot analysis relative to control; assay type: functional; summary of the method: as §1
# [17] = system: HeLa; experiment: Induction of apoptosis in human HeLa cells assessed as cleaved PARP protein expression at 0.5 uM incubated for 24 hrs by Western blot analysis relative to control; assay type: functional; summary of the method: as §1
# [18] = system: HeLa; experiment: Induction of apoptosis in human HeLa cells assessed as cleaved PARP protein expression at 0.1 uM incubated for 24 hrs by Western blot analysis relative to control; assay type: functional; summary of the method: as §1
# [19] = system: HeLa; experiment: Induction of cell cycle arrest in human Hela cells assessed as cyclin B expression at 0.1 uM incubated for 48 hrs by Western blot analysis relative to control; assay type: functional; summary of the method: as §1
# [20] = system: HeLa; experiment: Induction of apoptosis in human HeLa cells assessed as XIAP protein expression at 0.1 uM incubated for 24 hrs by Western blot analysis relative to control; assay type: functional; summary of the method: as §1
# [21] = system: HeLa; experiment: Induction of apoptosis in human HeLa cells assessed as MCL1 protein expression at 0.1 uM incubated for 24 hrs by Western blot analysis relative to control; assay type: functional; summary of the method: as §1
# [22] = Cytotoxicity against human PBL assessed as reduction in cell viability in presence of mitogenic stimulus phytohaemagglutinin incubated for 72 hrs by MTT assay; assay type: cell-based
# Summary of the method: (§3)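 PBLs from healthy donor buffy coats isolated by density-gradient centrifugation, washed, held overnight at 1.0 × 10^6 cells/mL in RPMI-1640 with 10% FBS. Nonadherent cells reseeded at 5 × 10^5 cells/mL, either with 2.5 μg/mL PHA (proliferating) or without (resting). Graded compound concentrations for 72 h, viability by MTT. GI50 = concentration inhibiting growth 50%; mean ± SEM of three separate experiments.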
# [23] = system: HeLa; experiment: Induction of reactive oxygen species generation in human HeLa cells at 0.5 uM treated for 48 hrs by H2DCFDA staining based flow cytometry; assay type: functional, cell-based
# Summary of the method: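 After treatment, HeLa cells pelleted and resuspended in PBS containing 0.1 μM H2DCFDA, incubated 30 min at 37 °C, then washed back into PBS. DCF fluorescence measured by flow cytometry (excitation 488 nm, emission 530 nm). Mean ± SEM of three independent experiments.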
# [24] = system: HeLa; experiment: Induction of apoptosis in human HeLa cells assessed as XIAP protein expression at 0.1 uM incubated for 48 hrs by Western blot analysis relative to control; assay type: functional; summary of the method: as §1
# [25] = Cytotoxicity against human PBL assessed as reduction in cell viability incubated for 72 hrs by MTT assay; assay type: cell-based; details: peripheral blood lymphocytes (PBL); summary of the method: as §3
# [26] = system: HeLa; experiment: Induction of apoptosis in human HeLa cells assessed as MCL1 protein expression at 0.5 uM incubated for 24 hrs by Western blot analysis relative to control; assay type: functional; summary of the method: as §1
# [27] = system: HeLa; experiment: Induction of cell cycle arrest in human Hela cells assessed as cdc25c expression at 0.1 uM incubated for 48 hrs by Western blot analysis relative to control; assay type: functional; summary of the method: as §1
# [28] = system: HeLa; experiment: Induction of apoptosis in human Hela cells assessed as increase in necrotic cells at 0.5 uM incubated for 24 to 48 hrs by Annexin V-FITC/propidium iodide staining based flow cytometry; assay type: functional, cell-based; details: time hrs 24-48; summary of the method: as §2
# [29] = system: HeLa; experiment: Induction of cell cycle arrest in human Hela cells assessed as cdc25c expression at 0.5 uM incubated for 24 hrs by Western blot analysis relative to control; assay type: functional; summary of the method: as §1
# [30] = system: HeLa; experiment: Induction of cell cycle arrest in human Hela cells assessed as reduction of cells at S phase 1 uM incubated for 24 hrs by PI staining based flow cytometric analysis; assay type: functional
# [31] = system: HeLa; experiment: Induction of cell cycle arrest in human Hela cells assessed as accumulation at M phase at 1 uM incubated for 24 hrs by PI staining based flow cytometric analysis; assay type: functional
# [32] = system: HeLa; experiment: Induction of cell cycle arrest in human Hela cells assessed as accumulation at G2/M phase at 0.25 uM incubated for 24 hrs by PI staining based flow cytometric analysis; assay type: functional
# Summary of the method: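 HeLa cells (5 × 10^5) exposed to compound at several concentrations for 24 h, then collected, fixed in ice-cold 70% ethanol, treated with lysis buffer containing RNase A and 0.1% Triton X-100, stained with propidium iodide. DNA content measured by flow cytometry; percentage of cells in each cycle phase derived from DNA histograms. Mean ± SEM of three experiments.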
smiles,measurement,setting,value
CCOC(=O)c1cc2c(n1Cc1cc(OC)cc(OC)c1)-c1oncc1CCC2,fold change (FC),[1],0.31
same,fold change (FC),[2],0.17
same,Activity,[3],Active
same,fold change (FC),[4],0.54
same,Activity,[5],Active
same,fold change (FC),[6],64.07
same,Activity,[7],Dose-dependent effect
same,fold change (FC),[8],0.31
same,fold change (FC),[9],0.38
same,fold change (FC),[10],0.51
same,fold change (FC),[11],42.83
same,fold change (FC),[12],13.8
same,fold change (FC),[13],18.74
same,fold change (FC),[14],0.37
same,fold change (FC),[15],0.23
same,fold change (FC),[16],2.05
same,fold change (FC),[17],42.13
same,fold change (FC),[18],17.65
same,fold change (FC),[19],2.39
same,fold change (FC),[20],0.91
same,fold change (FC),[21],0.37
same,GI50 at 72 h,[22],> 100 µM
same,Activity,[23],Active
same,fold change (FC),[24],0.12
same,GI50 at 72 h,[25],> 100 µM
same,fold change (FC),[26],0.11
same,fold change (FC),[27],0.23
same,Activity,[28],Active
same,fold change (FC),[29],0.05
CCOC(=O)c1cc2c(n1Cc1cccc(OC)c1)-c1oncc1CCC2,Activity,[30],Active
same,Activity,[31],Active
same,GI50 at 72 h,[22],> 100 µM
same,GI50 at 72 h,[25],> 100 µM
CCOC(=O)c1c(Cl)c2c(n1Cc1cc(OC)cc(OC)c1)-c1oncc1CCC2,Activity,[32],Active
same,GI50 at 72 h,[22],> 100 µM
same,GI50 at 72 h,[25],> 100 µM
